From ChEMBL document CHEMBL2375243, “Synthesis and antioxidant properties of substituted 2-phenyl-1H-indoles” (Bioorg Med Chem Lett, 2013)
The source made the active and inactive calls. No cut-off for these calls is given here.

What was measured:
[1] = Antioxidant activity of the compound assessed as inhibition of xanthine-xanthine oxidase-mediated superoxide radical formation at 0.1 mM after 3 mins by NBT reduction assay relative to control; assay type: functional
In short: (§1)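 Superoxide anion generated by xanthine/xanthine oxidase and detected spectrophotometrically by nitroblue tetrazolium reduction. Test concentrations 1 mM and 0.1 mM, melatonin as positive control. Values are % mean inhibition from at least triplicate determinations.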

[2] = test system: Radical scavenging activity; assay: Antioxidant activity of the compound assessed as DPPH free radical scavenging activity at 0.1 mM after 30 mins by spectrophotometric analysis relative to control; assay type: functional
In short: (§2)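 Free-radical scavenging measured as bleaching of the stable radical DPPH at 517 nm. Tested at 1 mM and 0.1 mM, melatonin as positive control. Results are % mean inhibition, average of at least triplicate analyses.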

[3] = test system: Radical scavenging activity; assay: Antioxidant activity of the compound assessed as DPPH free radical scavenging activity at 1 mM after 30 mins by spectrophotometric analysis relative to control; assay type: functional; in short: as §2
Liver [4] = assay: Antioxidant activity in Wistar rat liver assessed as inhibition of Fe2+/ascorbate-induced lipid peroxidation at 1 mM after 1 hr by TBARS assay relative to control; assay type: functional, tissue-based
In short: (§3)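 Lipid peroxidation assay: MDA formation measured with thiobarbituric acid. Tested at 1 mM and 0.1 mM, melatonin as positive control. Values are % mean inhibition from at least triplicate analyses.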

Liver [5] = assay: Antioxidant activity in Wistar rat liver assessed as inhibition of Fe2+/ascorbate-induced lipid peroxidation at 0.1 mM after 1 hr by TBARS assay relative to control; assay type: functional, tissue-based; in short: as §3
[6] = Antioxidant activity of the compound assessed as inhibition of xanthine-xanthine oxidase-mediated superoxide radical formation at 1 mM after 3 mins by NBT reduction assay relative to control; assay type: functional; in short: as §1

| Compound | inhibition [1] | inhibition [2] | inhibition [3] | inhibition (Liver [4]) [%] | inhibition (Liver [5]) [%] | inhibition [6] |
| --- | --- | --- | --- | --- | --- | --- |
| COc1cc(-c2cc3ccccc3[nH]2)cc(OC)c1OC | 13% | 9% | 35% | 28 | 33 | 42% |
| Nc1ccc(-c2cc3cc(Cl)ccc3[nH]2)cc1 | inactive | 23% | 70% | 31 | 30 | 22% |
| COc1ccc(-c2cc3ccccc3[nH]2)cc1OC | 12% | 12% | 44% | 27 | 13 | 70% |
| Nc1ccc(-c2cc3cccc(F)c3[nH]2)cc1 | 15% | 43% | 77% | 30 | 26 | 23% |
| Nc1ccc(-c2cc3cc(F)ccc3[nH]2)cc1 | 20% | 18% | 28% | 19 | 17 | 35% |
| COc1ccc(-c2cc3cc(F)cc(Cl)c3[nH]2)cc1 | inactive | inactive | inactive | 33 | 6 | 32% |
| COc1ccc(-c2cc3ccccc3[nH]2)cc1 | 12% | 6% | 38% | 24 | 14 | 43% |
| COc1ccc(-c2cc3cc(F)cc(Cl)c3[nH]2)cc1OC | inactive | inactive | 10% | 24 | 13 | 39% |
| COc1ccc2[nH]c(-c3ccc(N)cc3)cc2c1 | 14% | 69% | 85% | 42 | 33 | 35% |
| COc1cc(-c2cc3cc(F)ccc3[nH]2)cc(OC)c1OC | 9% | 3% | 23% | 19 | 10 | 50% |
| Nc1ccc(-c2cc3ccc(F)cc3[nH]2)cc1 | 35% | 65% | 80% | 35 | 22 | 81% |
| Nc1ccc(-c2cc3c(Cl)cccc3[nH]2)cc1 | inactive | 44% | 69% | 30 | 30 | 18% |
| COc1ccc(-c2cc3cc(F)ccc3[nH]2)cc1OC | inactive | 2% | 21% | 24 | 10 | 51% |
| Nc1ccc(-c2cc3ccccc3[nH]2)cc1 | 16% | 43% | 74% | 26 | 13 | 30% |
| Nc1ccc(-c2cc3ccc(Cl)cc3[nH]2)cc1 | 17% | 50% | 77% | 35 | 35 | 20% |
| COc1ccc2[nH]cc(CCNC(C)=O)c2c1 | 19% | 81% | 98% | 85 | 45 | 75% |
| O=[N+]([O-])c1ccc(-c2cc3cc(F)cc(Cl)c3[nH]2)cc1 | inactive | inactive | 5% | 20 | 5 | 39% |
| COc1ccc(-c2cc3cc(F)ccc3[nH]2)cc1F | inactive | inactive | inactive | 13 | 7 | inactive |
